Data reported in article PMC3129977 (ACS chemical neuroscience, 2011).

Tests used:
aggregated Aβ42 peptides [1] = molecular target: T1, aggregated Aβ42 peptides (Homo sapiens, UniProt P05067); assay: Fluorescence studies with aggregated Aβ peptides; type: binding
[2] = molecular target: Aβ plaques in brain sections from an AD patient (Homo sapiens, UniProt P05067); assay: Staining of frozen human brain tissue sections; details: 60 μM probe in PBS, 30 min
How it was run: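 Frozen AD brain sections were dried for 1 h, passed through 100%, 95% and 70% ethanol (5 min each), rinsed in water, and equilibrated 15 min in PBS. Probe was diluted 1:50 from 3 mM PBS stock to 60 μM final and applied for 30 min at room temperature. Sections were PBS-washed, coverslipped and imaged by epifluorescence. Plaque/background intensity was normalized to a reference probe, as mean ± SD, n = 10 measurements per probe.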

aggregated Aβ42 peptides [3] = molecular target: T1, aggregated Aβ42 peptides; details: earlier report; cited from earlier work
[4] = free probe 4 μM, 5% DMSO in nanopure water, before mixing with aggregated Aβ42
[5] = probe 4 μM after mixing with aggregated Aβ42 (5 μM)

T1 sequence (P05067 672-713 limits assumed): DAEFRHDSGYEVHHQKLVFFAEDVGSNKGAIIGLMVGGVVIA
Chain of Aβ plaques in brain sections from an AD patient (P05067 672-711 limits assumed): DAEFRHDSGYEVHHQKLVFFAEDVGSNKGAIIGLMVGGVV

## COCCOCCOCCOC(=O)/C(C#N)=C/c1ccc2cc(N3CCCCC3)ccc2c1 [Compound 6]
Aggregated Aβ42 peptides [1]; [4]
  Em. max before: 590 nm
  Exc. max before: 415 nm
Aggregated Aβ42 peptides [1]; [5]
  Em. max after: 545 nm
  Exc. max after: 410 nm
Aggregated Aβ42 peptides [1]; probe 4 μM, aggregated Aβ42 5 μM
  Fold increase in emission intensity upon association with aggregated Aβ42: 7.7 fold
[2]
  Fluorescence contrast between plaques and surrounding tissue: weaker observed contrast
  Staining of Aβ plaques: stained
Aggregated Aβ42 peptides [3]
  Fluorescence change upon binding to Aβ fibrils: large increase in fluorescence intensity
